This passage reports activation, potentiation and outcome results from PubChem BioAssay.

Assay [1] in a line: thallium flux activation in parental CHO cells, counter-screen for KCNQ1 potentiator project (AID 493006;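 active = duplicate-averaged activation above buffer control mean plus 5 SD of those controls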;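 as to activation: fluorescence ratio of max minus min over baseline after K+ and Tl+ depolarization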). The following applies: parental CHO-K1 cells, FluxOR thallium flux, at 10 µM; active compounds read high. A digest of the protocol: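 Benchmarks – buffer and R-L3 controls · Assay system – untransfected host CHO-K1 cells with FluxOR thallium dye · Measure – fluorescence change ratio scaled 0% buffer, 100% R-L3 · Technique – kinetic thallium-flux fluorescence · Timing – overnight 37 °C plating, 90 min RT dye, 20 min compound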
(In general: The purpose of a counterscreen is to sort out artefacts and off-target activity.)

Assay [2] has as its target Potassium voltage-gated channel subfamily KQT member 1 (Homo sapiens) (UniProt P51787). The assay is described as follows: KCNQ1 potassium channel potentiators, confirmation, FluxOR thallium flux, CHO cells, duplicates (AID 493007;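 active = potentiation averaged over duplicate wells exceeding buffer-only control mean by more than 3 SD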;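 as to outcome: cells depolarized by a potassium plus thallium sulfate stimulus after compound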). The following applies: KCNQ1 cell line, FluxOR thallium flux fluorescence, at 10 µM; active compounds read high, % of reference activator effect, buffer zero. Put shortly:
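Material: CHO cells stably expressing the KCNQ1 potassium channel / Times: dye 90 min then compound 20 min, both at room temperature / Detection: kinetic thallium influx fluorescence with FluxOR dye, 10 s baseline, 110 s post-stimulus / Benchmarks: buffer-only wells as 0% and R-L3 activator as 100% / Replicates: each compound tested in duplicate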

Assay [3] deals with Potassium voltage-gated channel subfamily KQT member 2 (Rattus norvegicus) (UniProt O88943). The assay is described as follows: rat KCNQ2 channel potentiation, selectivity assay for KCNQ1 potentiator project, KCNQ2-CHO-K1 cells (AID 493009).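 Also: assay conditions were tuned for KCNQ1 rather than KCNQ2 modulators; signal is max minus min fluorescence divided by baseline after thallium stimulus.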 The following applies: FluxOR thallium flux fluorescence, at 10 µM; active compounds read high, scaled: buffer 0, activator control 100.
For assay [4], the target named is Potassium voltage-gated channel subfamily KQT member 1 (Homo sapiens) (UniProt P51787). The assay is described as follows: KCNQ1 channel current potentiators, confirmation, orthogonal assay for KCNQ1 potentiator project, IonWorks patch clamp, KCNQ1-CHO cells (AID 493184;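 active = current rise at least 3 SD above the untreated control mean in each of two repeat wells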). The following applies: automated patch clamp current, at 10 µM; active compounds read high. A digest of the protocol:
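Probe or stimulus: depolarizing pulse to +40 mV from -90 mV; Material: CHO cells carrying KCNQ1; Compound: one dose, 10 µM final; Signal: automated voltage clamp, amphotericin B perforated patch; Read-out basis: percent current increase versus pre-compound level; Buffer or medium: pH 7.4 external bath; Replication: duplicates.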
For orientation: Patch clamp records ionic current or voltage across a cell membrane.

The source made the active and inactive calls.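 The calls were made as follows, unless noted: active = mean duplicate potentiation above the buffer control mean plus 5 SD of buffer wells; inactive = the rest.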

Sequence of Potassium voltage-gated channel subfamily KQT member 1 (Homo sapiens) (P51787 whole entry, looked up): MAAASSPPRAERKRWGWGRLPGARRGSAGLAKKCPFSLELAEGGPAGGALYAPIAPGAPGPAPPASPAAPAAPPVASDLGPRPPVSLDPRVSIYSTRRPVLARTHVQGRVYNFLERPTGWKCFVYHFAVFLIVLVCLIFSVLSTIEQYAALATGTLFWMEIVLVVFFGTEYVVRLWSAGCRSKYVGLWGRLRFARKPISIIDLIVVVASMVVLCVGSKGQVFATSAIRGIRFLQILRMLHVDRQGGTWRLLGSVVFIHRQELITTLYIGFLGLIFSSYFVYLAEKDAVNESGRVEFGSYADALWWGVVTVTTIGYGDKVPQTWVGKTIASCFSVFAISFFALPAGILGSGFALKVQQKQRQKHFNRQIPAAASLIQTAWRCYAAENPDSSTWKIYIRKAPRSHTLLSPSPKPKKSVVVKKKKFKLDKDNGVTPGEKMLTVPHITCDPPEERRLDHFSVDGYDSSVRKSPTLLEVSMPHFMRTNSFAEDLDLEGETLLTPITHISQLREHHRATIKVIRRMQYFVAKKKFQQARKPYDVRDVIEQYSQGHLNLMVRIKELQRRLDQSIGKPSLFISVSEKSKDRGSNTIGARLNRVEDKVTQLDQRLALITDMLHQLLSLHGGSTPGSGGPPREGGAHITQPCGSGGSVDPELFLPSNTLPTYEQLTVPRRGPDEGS
Sequence of Potassium voltage-gated channel subfamily KQT member 2 (Rattus norvegicus) (O88943 whole entry, looked up): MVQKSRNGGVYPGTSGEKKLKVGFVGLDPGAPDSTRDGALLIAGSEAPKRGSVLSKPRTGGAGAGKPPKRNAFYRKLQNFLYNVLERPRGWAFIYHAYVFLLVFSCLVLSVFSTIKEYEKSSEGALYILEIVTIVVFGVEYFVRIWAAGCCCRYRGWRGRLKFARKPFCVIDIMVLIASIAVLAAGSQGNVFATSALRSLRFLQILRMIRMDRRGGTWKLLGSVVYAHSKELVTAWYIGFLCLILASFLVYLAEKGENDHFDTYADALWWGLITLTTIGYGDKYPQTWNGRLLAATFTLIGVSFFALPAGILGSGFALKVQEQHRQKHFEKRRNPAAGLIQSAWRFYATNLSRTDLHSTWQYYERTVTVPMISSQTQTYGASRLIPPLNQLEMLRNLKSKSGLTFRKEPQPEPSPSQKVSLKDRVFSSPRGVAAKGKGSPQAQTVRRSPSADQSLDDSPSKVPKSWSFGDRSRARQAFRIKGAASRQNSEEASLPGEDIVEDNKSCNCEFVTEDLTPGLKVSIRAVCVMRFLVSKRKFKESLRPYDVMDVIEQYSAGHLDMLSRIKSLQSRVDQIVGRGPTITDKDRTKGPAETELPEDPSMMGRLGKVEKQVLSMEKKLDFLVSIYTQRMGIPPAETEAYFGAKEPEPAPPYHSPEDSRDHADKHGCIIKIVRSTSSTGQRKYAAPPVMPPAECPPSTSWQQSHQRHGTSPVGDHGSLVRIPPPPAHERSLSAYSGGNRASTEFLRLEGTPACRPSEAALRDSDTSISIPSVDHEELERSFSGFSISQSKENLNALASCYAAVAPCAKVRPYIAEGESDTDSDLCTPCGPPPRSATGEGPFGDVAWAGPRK

Regarding `CCCn1c(SCN2C(=O)c3ccccc3C2=O)nc2cc(Cl)ccc2c1=O`, the activation in assay [1] was 179% (active). The potentiation in assay [2] was 39.5% (active); in assay [3] it was 196% (active). In assay [4], the result was inactive.
For `O=c1c(O)c(-c2cccs2)oc2ccccc12` the same measures were 290% (active), 115% (active), 289% (active) and “inactive”.
Take `O=C(NC(=S)Nc1nc2c(s1)CSc1ccccc1-2)c1ccccc1`: in assay [1], the activation is 170% (active). Besides, the potentiation is 68.5% (active) in assay [2] and 147% (active) in assay [3]. For the same compound, the outcome in assay [4] was inactive.
As to `COc1ccc(/C=N\NC(=S)SCN2C(=O)C3CCC(C)(C2=O)C3(C)C)cc1` (stereo unspecified), the result in assay [1], in assay [2], in assay [3] and in assay [4] was inactive.
